# ChEMBL document CHEMBL4689842, “EUbOPEN Chemogenomics Library wave 1” (2021)
# Tested on: HEK-293T
# Assay: Multiplex assay against HEK293T;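 as to Population Tubulin-Different-Phenotype (%): share of the cells with healthy nuclei that show this phenotype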
# Assay type: toxicity, cell-based
# Settings: human
# Summary of the method: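 Values for tubulin, mitochondrial-mass and membrane-permeability phenotypes are per cents of cells with healthy nuclei. These cells were identified by CellPathfinder machine-learning gating of live cells that had been stained at seeding with Hoechst33342, BioTracker Green Microtubule Cytoskeleton Dye, MitoTracker Red and Annexin V Alexa Fluor 680 and imaged on a CQ1 microscope at 37°C and 5% CO2 after compound addition. The gating first set Hoechst high-intensity objects apart from normal cells, then split normal cells into healthy, pyknosed or fragmented nuclei, and pyknosed cells into mitotic or apoptotic.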
# [1] = 12 h, 1 µM, compound concentration 1 uM, replicate 1
# [2] = 12 h, 1 µM, compound concentration 1 uM, replicate 2
# [3] = 12 h, 10 µM, compound concentration 10 uM, replicate 1
# [4] = 12 h, 10 µM, compound concentration 10 uM, replicate 2
# [5] = 24 h, 1 µM, compound concentration 1 uM, replicate 1
# [6] = 24 h, 1 µM, compound concentration 1 uM, replicate 2
# [7] = 24 h, 10 µM, compound concentration 10 uM, replicate 1
# [8] = 24 h, 10 µM, compound concentration 10 uM, replicate 2
# [9] = 48 h, 1 µM, compound concentration 1 uM, replicate 1
# [10] = 48 h, 1 µM, compound concentration 1 uM, replicate 2
# [11] = 48 h, 10 µM, compound concentration 10 uM, replicate 1
# [12] = 48 h, 10 µM, compound concentration 10 uM, replicate 2
compound,measurement,setting,value
CCOc1cc(C(=O)N2CCC(N3CCN(C)CC3)CC2)ccc1Nc1ncc2c(n1)N(C1CCCC1)c1ccccc1C(=O)N2C,Population Apoptotic (%),[1],61%
same,Population Fragmented Nuclei (%),[1],16%
same,Population Hoechst High Intensity Objects (%),[1],18%
same,Population Membrane Permeable-Phenotype (%),[1],5%
same,Population Mitochondria Different-Phenotype (%),[1],93%
same,Population Mitotic Cells (%),[1],38%
same,Population Normal (%),[1],81%
same,Population Pyknosed Nuclei (%),[1],57%
same,Population Tubulin-Different-Phenotype (%),[1],81%
same,Total Cell Count,[1],371
same,Population Apoptotic (%),[2],60%
same,Population Fragmented Nuclei (%),[2],4%
same,Population Healthy Nuclei (%),[2],25%
same,Population Hoechst High Intensity Objects (%),[2],5%
same,Population Membrane Permeable-Phenotype (%),[2],9%
same,Population Mitochondria Different-Phenotype (%),[2],88%
same,Population Mitotic Cells (%),[2],39%
same,Population Normal (%),[2],94%
same,Population Pyknosed Nuclei (%),[2],70%
same,Population Tubulin-Different-Phenotype (%),[2],79%
same,Total Cell Count,[2],178
same,Population Apoptotic (%),[3],83%
same,Population Fragmented Nuclei (%),[3],8%
same,Population Healthy Nuclei (%),[3],12%
same,Population Hoechst High Intensity Objects (%),[3],15%
same,Population Mitochondria Different-Phenotype (%),[3],95%
same,Population Mitotic Cells (%),[3],16%
same,Population Normal (%),[3],84%
same,Population Pyknosed Nuclei (%),[3],79%
same,Population Tubulin-Different-Phenotype (%),[3],60%
same,Total Cell Count,[3],215
same,Population Apoptotic (%),[4],92%
same,Population Fragmented Nuclei (%),[4],5%
same,Population Healthy Nuclei (%),[4],6%
same,Population Hoechst High Intensity Objects (%),[4],7%
same,Population Membrane Permeable-Phenotype (%),[4],0%
same,Population Mitochondria Different-Phenotype (%),[4],100%
same,Population Mitotic Cells (%),[4],7%
same,Population Normal (%),[4],92%
same,Population Pyknosed Nuclei (%),[4],88%
same,Population Tubulin-Different-Phenotype (%),[4],16%
same,Total Cell Count,[4],216
same,Population Apoptotic (%),[5],63%
same,Population Fragmented Nuclei (%),[5],19%
same,Population Hoechst High Intensity Objects (%),[5],19%
same,Population Membrane Permeable-Phenotype (%),[5],3%
same,Population Mitochondria Different-Phenotype (%),[5],96%
same,Population Mitotic Cells (%),[5],36%
same,Population Normal (%),[5],80%
same,Population Pyknosed Nuclei (%),[5],54%
same,Population Tubulin-Different-Phenotype (%),[5],83%
same,Total Cell Count,[5],391
same,Population Apoptotic (%),[6],66%
same,Population Fragmented Nuclei (%),[6],4%
same,Population Healthy Nuclei (%),[6],26%
same,Population Hoechst High Intensity Objects (%),[6],3%
same,Population Membrane Permeable-Phenotype (%),[6],5%
same,Population Mitochondria Different-Phenotype (%),[6],92%
same,Population Mitotic Cells (%),[6],33%
same,Population Normal (%),[6],96%
same,Population Pyknosed Nuclei (%),[6],69%
same,Population Tubulin-Different-Phenotype (%),[6],75%
same,Total Cell Count,[6],204
same,Population Apoptotic (%),[7],91%
same,Population Fragmented Nuclei (%),[7],15%
same,Population Healthy Nuclei (%),[7],4%
same,Population Hoechst High Intensity Objects (%),[7],19%
same,Population Membrane Permeable-Phenotype (%),[7],0%
same,Population Mitochondria Different-Phenotype (%),[7],100%
same,Population Mitotic Cells (%),[7],8%
same,Population Normal (%),[7],80%
same,Population Pyknosed Nuclei (%),[7],80%
same,Population Tubulin-Different-Phenotype (%),[7],37%
same,Total Cell Count,[7],206
same,Population Apoptotic (%),[8],93%
same,Population Fragmented Nuclei (%),[8],6%
same,Population Healthy Nuclei (%),[8],18%
same,Population Hoechst High Intensity Objects (%),[8],11%
same,Population Mitochondria Different-Phenotype (%),[8],97%
same,Population Mitotic Cells (%),[8],6%
same,Population Normal (%),[8],88%
same,Population Pyknosed Nuclei (%),[8],74%
same,Population Tubulin-Different-Phenotype (%),[8],21%
same,Total Cell Count,[8],222
same,Population Apoptotic (%),[9],64%
same,Population Fragmented Nuclei (%),[9],22%
same,Population Healthy Nuclei (%),[9],31%
same,Population Hoechst High Intensity Objects (%),[9],20%
same,Population Mitochondria Different-Phenotype (%),[9],91%
same,Population Mitotic Cells (%),[9],35%
same,Population Normal (%),[9],79%
same,Population Pyknosed Nuclei (%),[9],46%
same,Population Tubulin-Different-Phenotype (%),[9],65%
same,Total Cell Count,[9],400
same,Population Apoptotic (%),[10],58%
same,Population Fragmented Nuclei (%),[10],8%
same,Population Healthy Nuclei (%),[10],48%
same,Population Hoechst High Intensity Objects (%),[10],5%
same,Population Membrane Permeable-Phenotype (%),[10],0%
same,Population Mitochondria Different-Phenotype (%),[10],72%
same,Population Mitotic Cells (%),[10],41%
same,Population Normal (%),[10],94%
same,Population Pyknosed Nuclei (%),[10],43%
same,Population Tubulin-Different-Phenotype (%),[10],63%
same,Total Cell Count,[10],239
same,Population Apoptotic (%),[11],90%
same,Population Fragmented Nuclei (%),[11],23%
same,Population Healthy Nuclei (%),[11],2%
same,Population Hoechst High Intensity Objects (%),[11],20%
same,Population Membrane Permeable-Phenotype (%),[11],0%
same,Population Mitotic Cells (%),[11],9%
same,Population Normal (%),[11],79%
same,Population Pyknosed Nuclei (%),[11],74%
same,Population Tubulin-Different-Phenotype (%),[11],75%
same,Total Cell Count,[11],233
same,Population Apoptotic (%),[12],98%
same,Population Fragmented Nuclei (%),[12],13%
same,Population Healthy Nuclei (%),[12],11%
same,Population Hoechst High Intensity Objects (%),[12],10%
same,Population Membrane Permeable-Phenotype (%),[12],5%
same,Population Mitochondria Different-Phenotype (%),[12],100%
same,Population Mitotic Cells (%),[12],1%
same,Population Normal (%),[12],90%
same,Population Pyknosed Nuclei (%),[12],75%
same,Population Tubulin-Different-Phenotype (%),[12],50%
same,Total Cell Count,[12],200
